Measurements published in ChEMBL document CHEMBL3822380, “Simple avarone mimetics as selective agents against multidrug resistant cancer cells” (Eur J Med Chem, 2016).
pIC50: −log10 of the molar value. Converted amounts (≈) assume the structure as drawn. The source made the active and inactive calls.

Tests used:
NCI-H460 [1] = assay: Induction of apoptosis in multidrug resistant human NCI-H460 cells assessed as late apoptotic/necrotic cells at 25 uM after 72 hrs by annexin-V/propidium iodide staining-based flow cytometric analysis (reference value: 1%); type: functional
NCI-H460 [2] = assay: Induction of apoptosis in human NCI-H460 cells assessed as early apoptotic cells at 25 uM after 72 hrs by annexin-V/propidium iodide staining-based flow cytometric analysis (reference value: 0.3%); type: functional
NCI-H460 [3] = assay: Cytotoxicity against human NCI-H460 cells after 72 hrs by MTT assay; type: functional, cell-based; conditions: NCI-H460, 72 h
Outline: (§1)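 Seeding in 96-well plates at 1000 (NCI-H460), 2000 (NCI-H460/R) or 4000 (HaCaT) cells/well, treated after 24 h for 72 h. MTT at 0.4 mg/mL final, 4 h at 37 °C. Formazan dissolved in DMSO, absorbance read at 540 nm. Inhibition % = (1 − A treated/A untreated)×100. IC30 and IC50 obtained by linear regression.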

HaCaT [4] = assay: Induction of apoptosis in human HaCaT cells assessed as early apoptotic cells at 25 uM after 72 hrs by annexin-V/propidium iodide staining-based flow cytometric analysis (reference value: 0.2%); type: cell-based
HaCaT [5] = assay: Induction of apoptosis in human HaCaT cells assessed as dead cells at 25 uM after 72 hrs by annexin-V/propidium iodide staining-based flow cytometric analysis (reference value: 2.8%); type: cell-based
[6] = Selectivity ratio of IC30/IC50 for human HaCaT cells to IC30/IC50 for human NCI-H460 cells; type: ADME, cell-based; conditions: HaCaT cells versus NCI-H460 cells
Outline: (§2)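 Fold threshold of 1.5 used to call selectivity to cancer cells, resistance, or selectivity to MDR cells.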

NCI-H460 [7] = assay: Induction of superoxide anion generation in multidrug resistant human NCI-H460 cells at 25 uM after 72 hrs by DHE staining-based flow cytometric analysis relative to control; type: functional, cell-based
Outline: (§3)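 Seeded as for cell death (50,000 or 100,000 cells/well), treated 72 h at 25 µM, with CDDP 5 µM as control. Adherent cells trypsinized and loaded with 1 µM DHE for 30 min at 37 °C in the dark, then washed twice in PBS. Flow cytometry at ex 488/em 585 nm (FL2-H). Mean fluorescence intensity corrected for autofluorescence and compared with untreated control.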

NCI-H460 [8] = assay: Selectivity ratio of IC30/IC50 for human NCI-H460 cells to IC30/IC50 for multidrug resistant human NCI-H460 cells; type: functional; outline: as §2
NCI-H460 [9] = assay: Induction of apoptosis in multidrug resistant human NCI-H460 cells assessed as early apoptotic cells at 25 uM after 72 hrs by annexin-V/propidium iodide staining-based flow cytometric analysis (reference value: 1.1%); type: functional
HaCaT [10] = assay: Induction of apoptosis in human HaCaT cells assessed as late apoptotic/necrotic cells at 25 uM after 72 hrs by annexin-V/propidium iodide staining-based flow cytometric analysis (reference value: 0.2%); type: cell-based
NCI-H460 [11] = assay: Induction of apoptosis in human NCI-H460 cells assessed as live cells at 25 uM after 72 hrs by annexin-V/propidium iodide staining-based flow cytometric analysis (reference value: 98.3%); type: functional
HaCaT [12] = assay: Induction of superoxide anion generation in human HaCaT cells at 25 uM after 72 hrs by DHE staining-based flow cytometric analysis relative to control; type: cell-based; outline: as §3
NCI-H460 [13] = assay: Induction of apoptosis in human NCI-H460 cells assessed as late apoptotic/necrotic cells at 25 uM after 72 hrs by annexin-V/propidium iodide staining-based flow cytometric analysis (reference value: 0.2%); type: functional
NCI-H460 [14] = assay: Induction of apoptosis in multidrug resistant human NCI-H460 cells assessed as dead cells at 25 uM after 72 hrs by annexin-V/propidium iodide staining-based flow cytometric analysis (reference value: 1.5%); type: functional
[15] = Selectivity ratio of IC30/IC50 for human HaCaT cells to IC30/IC50 for multidrug resistant human NCI-H460 cells; type: ADME, cell-based; conditions: HaCaT cells versus multidrug resistant NCI-H460 cells; outline: as §2
NCI-H460 [16] = assay: Cytotoxicity against multidrug resistant human NCI-H460 cells after 72 hrs by MTT assay; type: functional, cell-based; conditions: NCI-H460, 72 h; outline: as §1
NCI-H460 [17] = assay: Induction of apoptosis in multidrug resistant human NCI-H460 cells assessed as live cells at 25 uM after 72 hrs by annexin-V/propidium iodide staining-based flow cytometric analysis (reference value: 96.4%); type: functional
HaCaT [18] = assay: Cytotoxicity against human HaCaT cells after 72 hrs by MTT assay; type: cell-based; conditions: for pIC50: Homo sapiens, HaCaT; for IC30: human, hacat; outline: as §1
NCI-H460 [19] = assay: Induction of apoptosis in human NCI-H460 cells assessed as dead cells at 25 uM after 72 hrs by annexin-V/propidium iodide staining-based flow cytometric analysis (reference value: 1.2%); type: functional
[20] = Induction of apoptosis in human HaCaT cells assessed as live cells at 25 uM after 72 hrs by annexin-V/propidium iodide staining-based flow cytometric analysis (reference value: 96.8%); type: cell-based; conditions: read-out: Activity
Pseudomonas aeruginosa = assay: Antibacterial activity against Pseudomonas aeruginosa ATCC 9027 by broth microdilution method; type: functional
Outline: (§4)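 Broth microdilution per NCCLS. Compounds dissolved in DMSO as 10 mg/mL stock, diluted in Mueller Hinton broth (bacteria) or Sabouraud dextrose broth (fungi). Amikacin served as the positive control for bacteria and nystatin for fungi.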

Micrococcus luteus [21] = assay: Antibacterial activity against Micrococcus luteus ATCC 4698 by broth microdilution method; type: functional; conditions: NCTC 2665; outline: as §4
Micrococcus luteus [22] = assay: Antibacterial activity against Micrococcus luteus ATCC 10240 by broth microdilution method; type: functional; outline: as §4
Kocuria rhizophila = assay: Antibacterial activity against Kocuria rhizophila ATCC 9341 by broth microdilution method; type: functional; conditions: DC2201; outline: as §4
Proteus hauseri = assay: Antibacterial activity against Proteus hauseri ATCC 13315 by broth microdilution method; type: functional; outline: as §4
Salmonella enteritidis = assay: Antibacterial activity against Salmonella enterica subsp. enterica serovar Enteritidis ATCC 13076 by broth microdilution method; type: functional; outline: as §4
Clostridium sporogenes = assay: Antibacterial activity against Clostridium sporogenes ATCC 19404 by broth microdilution method; type: functional; outline: as §4
Staphylococcus aureus = assay: Antibacterial activity against Staphylococcus aureus ATCC 6538 by broth microdilution method; type: functional; outline: as §4
Escherichia coli = assay: Antibacterial activity against Escherichia coli ATCC 25922 by broth microdilution method; type: functional; outline: as §4
Bacillus spizizenii = assay: Antibacterial activity against Bacillus subtilis ATCC 6633 by broth microdilution method; type: functional; outline: as §4

## CC1=CCC[C@H]2[C@](C)(CC3=CC(=O)C=C(NCCc4ccccc4)C3=O)[C@@H](C)CC[C@]12C
NCI-H460 [1]
  Activity: 3.5%
NCI-H460 [2]
  Activity: 0.1%
NCI-H460 [3]
  IC30: 14 µM
  pIC50: 4.68
HaCaT [4]
  Activity: 0.2%
HaCaT [5]
  Activity: 41.3%
[6]
  selectivity ratio: ≤ 1.5
NCI-H460 [7]
  Activity: Active
NCI-H460 [8]
  selectivity ratio: <=1.5
NCI-H460 [9]
  Activity: 1.2%
HaCaT [10]
  Activity: 0.4%
NCI-H460 [11]
  Activity: 71.7%
HaCaT [12]
  Activity: Toxic
NCI-H460 [13]
  Activity: 0.2%
NCI-H460 [14]
  Activity: 42.3%
[15]
  selectivity ratio: ≤ 1.5
NCI-H460 [16]
  IC30: 6 µM
  pIC50: 4.96
NCI-H460 [17]
  Activity: 53%
HaCaT [18]
  pIC50: 4.64
  IC30: 18 µM
NCI-H460 [19]
  Activity: 28%
[20]
  viability at 72 h, 25 µM: 58.1%

## CC(C)(C)C1=CC(=O)C(NCc2ccccc2)=CC1=O
Pseudomonas aeruginosa
  MIC: 4650 µM (≈ 1250 µg/mL)
NCI-H460 [3]
  IC30: 13 µM
  pIC50: 4.72
Micrococcus luteus [21]
  MIC: 2320 µM (≈ 626 µg/mL)
Micrococcus luteus [22]
  MIC: 18 µM (≈ 4.85 µg/mL)
[6]
  selectivity ratio: ≤ 1.5
NCI-H460 [8]
  selectivity ratio: <=1.5
Kocuria rhizophila
  MIC: 4650 µM (≈ 1250 µg/mL)
[15]
  selectivity ratio: ≤ 1.5
Proteus hauseri
  MIC: 2320 µM (≈ 626 µg/mL)
NCI-H460 [16]
  IC30: 5 µM
  pIC50: 4.82
Salmonella enteritidis
  MIC: 4650 µM (≈ 1250 µg/mL)
HaCaT [18]
  pIC50: 4.55
  IC30: 12 µM
Clostridium sporogenes
  MIC: 2320 µM (≈ 626 µg/mL)
Staphylococcus aureus
  MIC: 72 µM (≈ 19.4 µg/mL)
Escherichia coli
  MIC: 36 µM (≈ 9.7 µg/mL)
Bacillus spizizenii
  MIC: 4650 µM (≈ 1250 µg/mL)
